# “And” between values parts separate entries of the source, which are not always exact repeats. Equal entries are not always repeated.
# Tests used:
# Type in all cases: functional
# Staphylococcus aureus [1] = experiment: Antimicrobial activity against vancomycin resistant Staphylococcus aureus VRS-5 expressing SCCmec type 2 element by microdilution method
# Method in brief: (§1)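 Broth microdilution per CLSI in cation-adjusted Mueller-Hinton broth. Antibiotic powders were reconstituted per CLSI. The MIC was read visually as the lowest drug concentration with no visible growth. S. aureus ATCC 29213 and E. faecalis ATCC 29212 served as control strains. VISA and VRSA isolates came from the NARSA program.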
# Staphylococcus aureus [2] = experiment: Antimicrobial activity against vancomycin intermediate Staphylococcus aureus NRS-73 expressing SCCmec type 4d element by microdilution method
# Method in brief: (§2)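 MIC by broth microdilution in cation-adjusted Mueller-Hinton broth, following CLSI guidelines; antibiotic powders reconstituted per CLSI. Read visually as the lowest drug concentration well with no visible growth. S. aureus ATCC 29213 and E. faecalis ATCC 29212 served as control strains. CA-MRSA: hospital patients culture-positive within 48 h of admission. DNSSA: patient blood isolates. VISA: obtained from the NARSA program.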
# Staphylococcus aureus [3] = experiment: Antimicrobial activity against vancomycin intermediate Staphylococcus aureus NRS-74 expressing SCCmec type 2 element by microdilution method; method in brief: as §2
# Staphylococcus aureus [4] = experiment: Antimicrobial activity against methicillin-resistant Staphylococcus aureus
# Staphylococcus aureus [5] = experiment: Antimicrobial activity against daptomycin-nonsusceptible Staphylococcus aureus by microdilution method; method in brief: as §2
# Staphylococcus aureus [6] = experiment: Antimicrobial activity against vancomycin resistant Staphylococcus aureus VRS-7 expressing SCCmec element by microdilution method; method in brief: as §1
# Staphylococcus aureus [7] = experiment: Antimicrobial activity against vancomycin intermediate Staphylococcus aureus NRS-51 expressing SCCmec type 2 element by microdilution method; method in brief: as §2
# Staphylococcus aureus [8] = experiment: Antimicrobial activity against vancomycin resistant Staphylococcus aureus VRS-4 expressing SCCmec type 4 element by microdilution method; method in brief: as §1
# Staphylococcus aureus [9] = experiment: Antimicrobial activity against vancomycin intermediate Staphylococcus aureus NRS-404 expressing SCCmec type 2 element by microdilution method; method in brief: as §2
# Staphylococcus aureus [10] = experiment: Antimicrobial activity against vancomycin intermediate Staphylococcus aureus NRS-68 expressing SCCmec type 2 element by microdilution method; method in brief: as §2
# Staphylococcus aureus [11] = experiment: Antimicrobial activity against vancomycin intermediate Staphylococcus aureus NRS-76 expressing SCCmec type 2 element by microdilution method; method in brief: as §1
# Staphylococcus aureus [12] = experiment: Antimicrobial activity against vancomycin-intermediate Staphylococcus aureus by microdilution method; method in brief: as §1
# Staphylococcus aureus [13] = experiment: Antimicrobial activity against vancomycin resistant Staphylococcus aureus VRS-1 expressing SCCmec type 2 element by microdilution method; method in brief: as §1
# Staphylococcus aureus [14] = experiment: Antimicrobial activity against community-acquired methicillin-resistant Staphylococcus aureus expressing SCCmec type 4a element by microdilution method; method in brief: as §2
# Staphylococcus aureus [15] = experiment: Antimicrobial activity against vancomycin intermediate Staphylococcus aureus NRS-4 expressing SCCmec type 2 element by microdilution method; method in brief: as §2
# Staphylococcus aureus [16] = experiment: Antimicrobial activity against vancomycin intermediate Staphylococcus aureus NRS-17 expressing SCCmec type 2 element by microdilution method; method in brief: as §2
# Staphylococcus aureus [17] = experiment: Antimicrobial activity against community-acquired methicillin-resistant Staphylococcus aureus expressing SCCmec type 2 element by microdilution method; method in brief: as §2
# Staphylococcus aureus [18] = experiment: Bactericidal activity against vancomycin-intermediate Staphylococcus aureus assessed as antibiotic concentration that reduced the number of viable cells by =>99.9% by colony count method
# Method in brief: (§3)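 MBC per CLSI guidelines. It was taken as the antibiotic concentration giving ≥99.9% reduction in viable cells, based on colony counts from the growth control well and rejection values from Pearson's tables.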
# Staphylococcus aureus [19] = experiment: Antimicrobial activity against vancomycin intermediate Staphylococcus aureus NRS-19 expressing SCCmec type 2 element by microdilution method; method in brief: as §2
# Staphylococcus aureus [20] = experiment: Antimicrobial activity against vancomycin resistant Staphylococcus aureus VRS-9 expressing SCCmec type 2 element by microdilution method; method in brief: as §1
# Staphylococcus aureus [21] = experiment: Bactericidal activity against community-acquired methicillin-resistant Staphylococcus aureus assessed as antibiotic concentration that reduced the number of viable cells by =>99.9% by colony count method
# Method in brief: (§4)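 MBC per CLSI following microdilution in cation-adjusted Mueller-Hinton broth. Defined as the concentration giving ≥99.9% reduction in viable cells, judged from colony counts of the growth control well against Pearson rejection-value tables. CA-MRSA isolates were hospital patients' isolates with positive MRSA culture within 48 h of admission.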
# Staphylococcus aureus [22] = experiment: Antimicrobial activity against vancomycin intermediate Staphylococcus aureus NRS-24 expressing SCCmec type 2 element by microdilution method; method in brief: as §2
# Staphylococcus aureus [23] = experiment: Bactericidal activity against vancomycin-resistant Staphylococcus aureus assessed as antibiotic concentration that reduced the number of viable cells by =>99.9% by colony count method; method in brief: as §4
# Staphylococcus aureus [24] = experiment: Bactericidal activity against community-acquired methicillin-resistant Staphylococcus aureus expressing SCCmec type 4a element assessed as antibiotic concentration that reduced the number of viable cells by =>99.9% by colony count method; method in brief: as §4
# Staphylococcus aureus [25] = experiment: Antimicrobial activity against vancomycin intermediate Staphylococcus aureus NRS-402 expressing SCCmec type 2 element by microdilution method; method in brief: as §2
# Staphylococcus aureus [26] = experiment: Antimicrobial activity against vancomycin resistant Staphylococcus aureus VRS-8 expressing SCCmec element by microdilution method; method in brief: as §1
# Staphylococcus aureus [27] = experiment: Antimicrobial activity against community-acquired methicillin-resistant Staphylococcus aureus expressing SCCmec type 4 element by microdilution method; method in brief: as §2
# Staphylococcus aureus [28] = experiment: Antimicrobial activity against vancomycin resistant Staphylococcus aureus VRS-2 expressing SCCmec type 2 element by microdilution method; method in brief: as §1
# Staphylococcus aureus [29] = experiment: Antimicrobial activity against vancomycin intermediate Staphylococcus aureus NRS-403 expressing SCCmec type 2 element by microdilution method; method in brief: as §2
# Staphylococcus aureus [30] = experiment: Antimicrobial activity against community-acquired methicillin-resistant Staphylococcus aureus by microdilution method; method in brief: as §2
# Staphylococcus aureus [31] = experiment: Antimicrobial activity against vancomycin intermediate Staphylococcus aureus NRS-18 expressing SCCmec type 2 element by microdilution method; method in brief: as §2
# Staphylococcus aureus [32] = experiment: Antimicrobial activity against vancomycin intermediate Staphylococcus aureus NRS-27 expressing SCCmec type 2 element by microdilution method; method in brief: as §2
# Staphylococcus aureus [33] = experiment: Antimicrobial activity against vancomycin intermediate Staphylococcus aureus NRS-22 expressing SCCmec type 2 element by microdilution method; method in brief: as §2
# Staphylococcus aureus [34] = experiment: Bactericidal activity against daptomycin-nonsusceptible Staphylococcus aureus assessed as antibiotic concentration that reduced the number of viable cells by =>99.9% by colony count method; method in brief: as §3
# Staphylococcus aureus [35] = experiment: Antimicrobial activity against vancomycin resistant Staphylococcus aureus VRS-3 expressing SCCmec type 4 element by microdilution method; method in brief: as §1
# Staphylococcus aureus [36] = experiment: Antimicrobial activity against vancomycin intermediate Staphylococcus aureus NRS-3 expressing SCCmec type 2 element by microdilution method; method in brief: as §2
# Staphylococcus aureus [37] = experiment: Antimicrobial activity against vancomycin intermediate Staphylococcus aureus NRS-126 expressing SCCmec type 2 element by microdilution method; method in brief: as §2
# Staphylococcus aureus [38] = experiment: Antimicrobial activity against vancomycin intermediate Staphylococcus aureus NRS-26 expressing SCCmec type 2 element by microdilution method; method in brief: as §2
# Staphylococcus aureus [39] = experiment: Antimicrobial activity against vancomycin resistant Staphylococcus aureus VRS-10 expressing SCCmec type 2 element by microdilution method; method in brief: as §1
# Staphylococcus aureus [40] = experiment: Antimicrobial activity against vancomycin resistant Staphylococcus aureus VRS-6 expressing SCCmec type 2 element by microdilution method; method in brief: as §1
# Staphylococcus aureus [41] = experiment: Bactericidal activity against community-acquired methicillin-resistant Staphylococcus aureus expressing SCCmec type 4 element assessed as antibiotic concentration that reduced the number of viable cells by =>99.9% by colony count method; method in brief: as §4
# Staphylococcus aureus [42] = experiment: Antimicrobial activity against vancomycin intermediate Staphylococcus aureus NRS-118 expressing SCCmec type 1 element by microdilution method; method in brief: as §2
# Staphylococcus aureus [43] = experiment: Antimicrobial activity against vancomycin intermediate Staphylococcus aureus NRS-23 expressing SCCmec type 2 element by microdilution method; method in brief: as §2
# Staphylococcus aureus [44] = experiment: Antimicrobial activity against vancomycin-resistant Staphylococcus aureus by microdilution method; method in brief: as §1
smiles,measurement,setting,value
CCO/N=C(\C(=O)N[C@@H]1C(=O)N2C(C(=O)[O-])=C(Sc3nc(-c4cc[n+](C)cc4)cs3)CS[C@H]12)c1nsc(NP(=O)(O)O)n1 [CEFTAROLINE FOSAMIL],MIC,Staphylococcus aureus [1],0.5 µg/mL
same,MIC,Staphylococcus aureus [2],0.5 µg/mL
same,MIC,Staphylococcus aureus [3],0.25 µg/mL
same,MIC,Staphylococcus aureus [4],0.12 µg/mL
same,MIC,Staphylococcus aureus [5],0.55 µg/mL and 0.25 µg/mL
same,MIC50,Staphylococcus aureus [5]; Staphylococcus aureus,0.5 µg/mL
same,MIC,Staphylococcus aureus [6],0.12 µg/mL
same,MIC,Staphylococcus aureus [7],1 µg/mL
same,MIC,Staphylococcus aureus [8],0.5 µg/mL
same,MIC,Staphylococcus aureus [9],0.5 µg/mL
same,MIC,Staphylococcus aureus [10],0.5 µg/mL
same,MIC,Staphylococcus aureus [11],0.25 µg/mL
same,MIC50,Staphylococcus aureus [12],0.5 µg/mL
same,MIC90,Staphylococcus aureus [12],1 µg/mL
same,MIC,Staphylococcus aureus [13],1 µg/mL
same,MIC90,Staphylococcus aureus [14],0.5 µg/mL
same,MIC,Staphylococcus aureus [15],0.5 µg/mL
same,MIC,Staphylococcus aureus [16],0.5 µg/mL
same,MIC90,Staphylococcus aureus [17],1 µg/mL
same,MBC50,Staphylococcus aureus [18],1 µg/mL
same,MBC90,Staphylococcus aureus [18],1 µg/mL
same,MBC,Staphylococcus aureus [18]; Staphylococcus aureus,0.5 µg/mL
same,MIC,Staphylococcus aureus [19],0.5 µg/mL
same,MIC,Staphylococcus aureus [20],0.25 µg/mL
same,MBC50,Staphylococcus aureus [21],0.5 µg/mL
same,MBC,Staphylococcus aureus [21]; Staphylococcus aureus,0.25 µg/mL
same,MIC,Staphylococcus aureus [22],0.5 µg/mL
same,MBC50,Staphylococcus aureus [23],0.5 µg/mL
same,MBC,Staphylococcus aureus [23]; Staphylococcus aureus,0.12 µg/mL
same,MBC90,Staphylococcus aureus [24],0.5 µg/mL
same,MIC,Staphylococcus aureus [25],0.5 µg/mL
same,MIC,Staphylococcus aureus [26],0.12 µg/mL
same,MIC90,Staphylococcus aureus [27],0.25 µg/mL
same,MIC,Staphylococcus aureus [28],0.5 µg/mL
same,MIC,Staphylococcus aureus [29],0.5 µg/mL
same,MIC50,Staphylococcus aureus [30],0.5 µg/mL
same,MIC90,Staphylococcus aureus [30],1 µg/mL
same,MIC,Staphylococcus aureus [31],0.5 µg/mL
same,MIC,Staphylococcus aureus [32],0.5 µg/mL
same,MIC,Staphylococcus aureus [33],0.5 µg/mL
same,MBC,Staphylococcus aureus [34],0.74 µg/mL and 0.25 µg/mL
same,MBC50,Staphylococcus aureus [34],1 µg/mL
same,MIC,Staphylococcus aureus [35],0.5 µg/mL
same,MIC,Staphylococcus aureus [36],1 µg/mL
same,MIC,Staphylococcus aureus [37],1 µg/mL
same,MIC,Staphylococcus aureus [38],0.25 µg/mL
same,MIC,Staphylococcus aureus [39],0.5 µg/mL
same,MIC,Staphylococcus aureus [40],0.5 µg/mL
same,MBC90,Staphylococcus aureus [41],0.5 µg/mL
same,MIC,Staphylococcus aureus [42],1 µg/mL
same,MIC,Staphylococcus aureus [43],0.5 µg/mL
same,MIC50,Staphylococcus aureus [44],0.5 µg/mL
same,MIC90,Staphylococcus aureus [44],0.5 µg/mL

# Reference: ChEMBL document CHEMBL1275598, “In vitro activity of ceftaroline against community-associated methicillin-resistant, vancomycin-intermediate, vancomycin-resistant, and daptomycin-nonsusceptible Staphylococcus aureus isolates” (2010)
